Reference: ChEMBL document CHEMBL1136894, “New antituberculotics originated from salicylanilides with promising in vitro activity against atypical mycobacterial strains” (Bioorg Med Chem, 2009)
In brackets after ≈: the same amount, converted by molar mass.

Key:
[1] = system: Mycobacterium tuberculosis; assay: Antimycobacterial activity against Mycobacterium tuberculosis CNCTC My 331/88 after 14 days; type: functional; settings: CNCTC My 331/88, 336 h
How it was run: (§1)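 Broth dilution in Sula semisynthetic medium, compounds added as DMSO solutions at 250, 125, 62, 32, 16, 8, 4, 2 and 1. Strains came from the Czech National Collection of Type Cultures; the M. tuberculosis inoculum was diluted 10^-3. Cultures were incubated at 37 °C, and MIC was read after 7, 14 and 21 days.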

[2] = system: Mycobacterium tuberculosis; assay: Antimycobacterial activity against Mycobacterium tuberculosis CNCTC My 331/88 after 21 days; type: functional; settings: CNCTC My 331/88, 504 h; how it was run: as §1
Mycobacterium avium [3] = assay: Antimycobacterial activity against Mycobacterium avium CNCTC My 330/88 after 14 days; type: functional; settings: CNCTC My 330/88, 336 h; how it was run: as §1
Mycobacterium avium [4] = assay: Antimycobacterial activity against Mycobacterium avium CNCTC My 330/88 after 21 days; type: functional; settings: CNCTC My 330/88, 504 h; how it was run: as §1
Mycobacterium kansasii [5] = assay: Antimycobacterial activity against Mycobacterium kansasii CNCTC My 235/80 after 7 days; type: functional; settings: CNCTC My 235/80, 168 h
How it was run: (§2)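 Compounds were added as DMSO solutions to Sula semisynthetic medium at 250, 125, 62, 32, 16, 8, 4, 2 and 1 µmol/L. Two M. kansasii strains were used: CNCTC My 235/80 and clinical isolate 6509/96, each with strain dilution 10^-4. Incubation was at 37 °C, and MIC was read at 7, 14 and 21 days.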

Mycobacterium kansasii [6] = assay: Antimycobacterial activity against Mycobacterium kansasii CNCTC My 235/80 after 14 days; type: functional; settings: CNCTC My 235/80, 336 h; how it was run: as §2
Mycobacterium kansasii [7] = assay: Antimycobacterial activity against Mycobacterium kansasii CNCTC My 235/80 after 21 days; type: functional; settings: CNCTC My 235/80, 504 h; how it was run: as §2
Mycobacterium kansasii [8] = assay: Antimycobacterial activity against Mycobacterium kansasii isolate 6509/96 after 7 days; type: functional; settings: isolate 6509/96, 168 h; how it was run: as §2
Mycobacterium kansasii [9] = assay: Antimycobacterial activity against Mycobacterium kansasii isolate 6509/96 after 14 days; type: functional; settings: isolate 6509/96, 336 h; how it was run: as §2
Mycobacterium kansasii [10] = assay: Antimycobacterial activity against Mycobacterium kansasii isolate 6509/96 after 21 days; type: functional; settings: isolate 6509/96, 504 h; how it was run: as §2
[11] = Lipophilicity, log K by HPLC; type: physicochemical
How it was run: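 Capacity factors k were measured by RP-HPLC and log k was calculated from them.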

HCT-8 = assay: Cytotoxicity against human HCT8 cells after 72 hrs by XTT assay; type: functional, cell-based; settings: HCT-8, 72 h
How it was run: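 HCT-8 cells were grown in EMEM with 5% FBS at 37 °C under 5% CO2. They were harvested with trypsin, seeded at 2 × 10^5 cells/mL and left 24 h. Medium was then replaced with compound in DMSO. DMSO-only wells served as the viability control and 20% DMSO as the cytotoxic control. Reagent was added for 4 h and absorbance read at 450 nm. Triplicates; EC50 reported.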

[12] = Selectivity index, ratio of EC50 for human HCT8 cells to MIC for Mycobacterium tuberculosis CNCTC My 331/88; type: functional, HCT-8
How it was run: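 SI is EC50 in HCT-8 cells divided by the M. tuberculosis MIC. HCT-8 cells were grown in EMEM with 5% FBS at 37 °C under 5% CO₂, trypsinised and seeded at 2 × 10⁵ cells/mL. After 24 h the medium was replaced with compound in DMSO. Controls were DMSO alone and 20% DMSO. Absorbance was read at 450 nm 4 h after reagent addition, in triplicate.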

[13] = Stability assessed as half life in phosphate buffer at pH 7.4 by UV-visible spectroscopy; type: physicochemical
How it was run: (§3)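 Compound in methanolic solution (10 or 20 µL) was added to tempered 7 × 10^-2 M phosphate buffer (2 mL) at pH 7.4 or 5.5, 37 °C. The absorbance decrease at 224 nm was followed by UV/vis.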

[14] = Stability assessed as half life in phosphate buffer at pH 5.5 by UV-visible spectroscopy; type: physicochemical; how it was run: as §3

Structure (SMILES)	MIC [1] [µM]	MIC [2] [µM]	MIC (Mycobacterium avium [3]) [µM]	MIC (Mycobacterium avium [4]) [µM]	MIC (Mycobacterium kansasii [5]) [µM]	MIC (Mycobacterium kansasii [6]) [µM]	MIC (Mycobacterium kansasii [7]) [µM]	MIC (Mycobacterium kansasii [8]) [µM]	MIC (Mycobacterium kansasii [9]) [µM]	MIC (Mycobacterium kansasii [10]) [µM]	log K [11]	EC50 (HCT-8) [µM]	Ratio [12]	half-life [13] [min]	half-life [14] [min]
C[C@H](NC(=O)OCc1ccccc1)C(=O)Oc1cc(Cl)ccc1C(=O)Nc1ccc(Cl)cc1	4 (≈ 1.95 µg/mL)	8 (≈ 3.9 µg/mL)	16 (≈ 7.8 µg/mL)	16 (≈ 7.8 µg/mL)	4 (≈ 1.95 µg/mL)	8 (≈ 3.9 µg/mL)	8 (≈ 3.9 µg/mL)	8 (≈ 3.9 µg/mL)	8 (≈ 3.9 µg/mL)	16 (≈ 7.8 µg/mL)	0.6337	–	–	–	–
O=C(N[C@H](Cc1ccccc1)C(=O)Oc1ccc(Cl)cc1C(=O)Nc1cccc(Cl)c1)OCc1ccccc1	4 (≈ 2.25 µg/mL)	4 (≈ 2.25 µg/mL)	16 (≈ 9.01 µg/mL)	32 (≈ 18 µg/mL)	8 (≈ 4.51 µg/mL)	16 (≈ 9.01 µg/mL)	16 (≈ 9.01 µg/mL)	8 (≈ 4.51 µg/mL)	16 (≈ 9.01 µg/mL)	16 (≈ 9.01 µg/mL)	1.0476	–	–	–	–
CC(C)[C@@H](NC(=O)OCc1ccccc1)C(=O)Oc1ccc(Cl)cc1C(=O)Nc1ccc(Cl)c(Cl)c1	2 (≈ 1.1 µg/mL)	4 (≈ 2.2 µg/mL)	16 (≈ 8.8 µg/mL)	16 (≈ 8.8 µg/mL)	4 (≈ 2.2 µg/mL)	4 (≈ 2.2 µg/mL)	8 (≈ 4.4 µg/mL)	8 (≈ 4.4 µg/mL)	8 (≈ 4.4 µg/mL)	16 (≈ 8.8 µg/mL)	1.1559	–	–	–	–
C[C@@H](NC(=O)OCc1ccccc1)C(=O)Oc1ccc(Cl)cc1C(=O)Nc1cccc(Cl)c1	8 (≈ 3.9 µg/mL)	8 (≈ 3.9 µg/mL)	32 (≈ 15.6 µg/mL)	32 (≈ 15.6 µg/mL)	16 (≈ 7.8 µg/mL)	16 (≈ 7.8 µg/mL)	16 (≈ 7.8 µg/mL)	8 (≈ 3.9 µg/mL)	16 (≈ 7.8 µg/mL)	16 (≈ 7.8 µg/mL)	0.699	–	–	–	–
O=C(N[C@H](Cc1ccccc1)C(=O)Oc1cc(Cl)ccc1C(=O)Nc1ccc(Cl)cc1)OCc1ccccc1	4 (≈ 2.25 µg/mL)	4 (≈ 2.25 µg/mL)	8 (≈ 4.51 µg/mL)	8 (≈ 4.51 µg/mL)	4 (≈ 2.25 µg/mL)	8 (≈ 4.51 µg/mL)	8 (≈ 4.51 µg/mL)	4 (≈ 2.25 µg/mL)	8 (≈ 4.51 µg/mL)	8 (≈ 4.51 µg/mL)	1.0315	104	26.05	22.1	17.9
O=C(CNC(=O)OCc1ccccc1)Oc1ccc(Cl)cc1C(=O)Nc1cccc(Cl)c1	4 (≈ 1.89 µg/mL)	8 (≈ 3.79 µg/mL)	16 (≈ 7.57 µg/mL)	32 (≈ 15.1 µg/mL)	16 (≈ 7.57 µg/mL)	16 (≈ 7.57 µg/mL)	16 (≈ 7.57 µg/mL)	8 (≈ 3.79 µg/mL)	16 (≈ 7.57 µg/mL)	16 (≈ 7.57 µg/mL)	0.6119	–	–	–	–
C[C@@H](NC(=O)OCc1ccccc1)C(=O)Oc1ccc(Cl)cc1C(=O)Nc1ccc(Br)cc1	2 (≈ 1.06 µg/mL)	4 (≈ 2.13 µg/mL)	16 (≈ 8.51 µg/mL)	16 (≈ 8.51 µg/mL)	4 (≈ 2.13 µg/mL)	8 (≈ 4.25 µg/mL)	8 (≈ 4.25 µg/mL)	8 (≈ 4.25 µg/mL)	16 (≈ 8.51 µg/mL)	16 (≈ 8.51 µg/mL)	0.7527	–	–	–	–
CC(C)[C@H](NC(=O)OCc1ccccc1)C(=O)Oc1ccc(Cl)cc1C(=O)Nc1ccc(Cl)c(Cl)c1	2 (≈ 1.1 µg/mL)	4 (≈ 2.2 µg/mL)	16 (≈ 8.8 µg/mL)	32 (≈ 17.6 µg/mL)	4 (≈ 2.2 µg/mL)	4 (≈ 2.2 µg/mL)	8 (≈ 4.4 µg/mL)	8 (≈ 4.4 µg/mL)	8 (≈ 4.4 µg/mL)	8 (≈ 4.4 µg/mL)	1.1567	–	–	–	–
O=C(N[C@H](Cc1ccccc1)C(=O)Oc1ccc(Cl)cc1C(=O)Nc1ccc(Cl)c(Cl)c1)OCc1ccccc1	2 (≈ 1.2 µg/mL)	2 (≈ 1.2 µg/mL)	16 (≈ 9.57 µg/mL)	32 (≈ 19.1 µg/mL)	4 (≈ 2.39 µg/mL)	4 (≈ 2.39 µg/mL)	8 (≈ 4.78 µg/mL)	8 (≈ 4.78 µg/mL)	8 (≈ 4.78 µg/mL)	8 (≈ 4.78 µg/mL)	1.303	–	–	–	–
C[C@@H](NC(=O)OCc1ccccc1)C(=O)Oc1cc(Cl)ccc1C(=O)Nc1ccc(Cl)cc1	4 (≈ 1.95 µg/mL)	8 (≈ 3.9 µg/mL)	16 (≈ 7.8 µg/mL)	16 (≈ 7.8 µg/mL)	8 (≈ 3.9 µg/mL)	8 (≈ 3.9 µg/mL)	8 (≈ 3.9 µg/mL)	4 (≈ 1.95 µg/mL)	8 (≈ 3.9 µg/mL)	16 (≈ 7.8 µg/mL)	0.6334	–	–	–	–
